Screens: PubChem, several laboratories
Only a selection was taken, and hits are over-represented in it overall.
FLuc inhib CS: firefly luciferase enzyme inhibitors, primary screen, artefact control for luciferase-based inhibitor screens, biochemical, luminescence, ATPLite; 200,000 compounds, 1.5% hits; 10 min; Luciferin 4-monooxygenase (Photinus pyralis), P08659; AID 1006, 2008; inhibition, % at 10 µM;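 active = inhibition above about 50% when tested at 10 µM, limit read from the data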
ABCB6 inh MLPCN: ABCB6 transporter inhibitors, primary screen, K562-ABCB6 cells, flow cytometry, MLPCN library | ATP-binding cassette sub-family B member 6 (Homo sapiens), Q9NP58 | fluorescence ratio to DMSO, % at 10 µM | 360,000 compounds, 0.19% hits | K562-ABCB6 porphyrin accumulation, 1 h; stronger effect = lower value;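 active = fluorescence ratio to DMSO below 75%, the collection mean minus 3 SD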;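 note: signal is porphyrin accumulated inside mitochondria; 100% equals median channel fluorescence of DMSO control wells; lower ratio means ABCB6 inhibition with less porphyrin fluorescence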
Target sequence (Q9NP58 whole entry, looked up): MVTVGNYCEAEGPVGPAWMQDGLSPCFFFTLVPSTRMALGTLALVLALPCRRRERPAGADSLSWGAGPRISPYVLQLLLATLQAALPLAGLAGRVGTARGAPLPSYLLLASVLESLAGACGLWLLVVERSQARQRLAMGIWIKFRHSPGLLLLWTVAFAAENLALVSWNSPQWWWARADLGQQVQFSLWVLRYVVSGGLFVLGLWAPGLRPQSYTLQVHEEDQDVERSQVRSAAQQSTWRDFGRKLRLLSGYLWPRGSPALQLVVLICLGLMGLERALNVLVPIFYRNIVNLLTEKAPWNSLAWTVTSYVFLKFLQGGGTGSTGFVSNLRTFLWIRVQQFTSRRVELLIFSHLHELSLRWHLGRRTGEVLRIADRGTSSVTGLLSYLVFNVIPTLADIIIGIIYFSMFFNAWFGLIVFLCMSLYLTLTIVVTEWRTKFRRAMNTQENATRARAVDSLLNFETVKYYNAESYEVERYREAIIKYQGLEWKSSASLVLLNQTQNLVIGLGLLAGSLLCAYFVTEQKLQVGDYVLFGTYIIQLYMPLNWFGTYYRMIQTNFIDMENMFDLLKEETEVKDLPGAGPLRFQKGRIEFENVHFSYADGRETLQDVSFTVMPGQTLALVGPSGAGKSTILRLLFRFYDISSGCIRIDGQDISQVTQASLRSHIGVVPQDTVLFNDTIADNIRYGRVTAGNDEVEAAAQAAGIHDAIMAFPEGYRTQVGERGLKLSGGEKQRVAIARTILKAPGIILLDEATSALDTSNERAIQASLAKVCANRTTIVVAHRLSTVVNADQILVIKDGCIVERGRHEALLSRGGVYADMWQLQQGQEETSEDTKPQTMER
FLuc act counter: FLuc activators, initial screening, artefact control for FLuc-dependent activation tests, biochemical, ATPlite luminescence; Luciferin 4-monooxygenase (Photinus pyralis), P08659; ATPlite luciferase biochemical, 10 min; 0 = ATP-free wells, 1 = DMSO control; activation factor at 10 µM; 200,000 tested, under 10 active;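 active = luciferase activation factor, scaled between plate controls, of at least 2 with compound at 10 µM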
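System: Luciferase/luciferin detection reagent, cell-free biochemical luciferase assay | Medium: PBS buffer for ATP | Dosing: Test compounds dosed from 2 mM stocks in 100% DMSO | Timing: 10 min at ambient temperature | Signal: Luminescence measurement of luciferase light output | Evaluation: Luciferase activation, seen as luminescence increase over controls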
ABCG2 block: ABCG2 efflux pump inhibitors, primary screen, multiplex with ABCB1, IgMXP3 cells, flow cytometry; JC-1 efflux; Broad substrate specificity ATP-binding cassette transporter ABCG2 (Homo sapiens), Q9UNQ0; 190,000 compounds, 0.1% hits; inhibition, % at 6.6 µM;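 active = inhibition above 80%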;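 note: 0% = DMSO and 100% = nicardipine control wells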
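System: two drug-resistant human cell lines, ABCG2 and ABCB1; controls: nicardipine high and DMSO low controls; times: 10 min exposure at 25 °C with rotation, no wash; detection: flow cytometry of retained JC-1 fluorescence; read-out basis: percent efflux inhibition, scaled nicardipine 100% to DMSO 0%; doses: one concentration, 6.6 µM final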
ABCB1 inh: ABCB1 efflux pump inhibitors, primary screen, cell-based, multiplex, flow cytometry, ABCG2 counter-screen. inhibition, % at 6.6 µM. 190,000 compounds, 0.067% hits. ATP-dependent translocase ABCB1 (Homo sapiens), P08183. CCRF-Adr cells, JC-1 efflux; in the data active = inhibition above about 40%;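 note: 0% = vehicle and 100% = reference inhibitor; higher value means more JC-1 retained so stronger ABCB1 efflux block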
Diaph act CS: compounds boosting diaphorase resazurin reduction – biochemical, uHTS, resorufin fluorescence, counter-screen for diaphorase-coupled primary assays, primary screen | Diaphorase/resazurin coupled assay, 16 min; stronger effect = higher value; 1 = vehicle wells, 0 = NADH-free wells | activation factor at 20 µM | 190,000 compounds, 0.005% hits | AID 1229, 2008;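 active = diaphorase activity raised at least twofold by the compound at 20 µM; inactive = activation factor below 2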
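Measured by – red resorufin fluorescence at 544/590 nm excitation/emission · Test system – Clostridium kluyveri diaphorase, purified enzyme · Incubation – reaction time 16 min, room temperature · Buffer or medium – 50 mM HEPES pH 7.4 with 4.542 mM MgCl2, 0.005% Tween 20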
ABCB1 confirm: ABCB1 efflux pump inhibitors, confirmation, cell-based, single point, ABCG2 counter-screen; shares compounds with ABCG2 block; 270 compounds, 7% hits; CCRF-Adr cells, JC-1 efflux, flow cytometry; inhibition, % at 6.6 µM;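 active = inhibition of pump activity above 50%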;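 note: 0% = DMSO and 100% = nicardipine full pump inhibition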
ABCG2 single pt: ABCG2 efflux pump inhibitors, confirmation, single point, IgMXP3 cells, ABCB1 counter-screen paired | shares compounds with ABCG2 block | JC-1 efflux, flow cytometry | inhibition, % at 6.6 µM | 270 compounds, 6% hits | AID 1453, 2008;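 active = inhibition above 50%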;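 note: 0% = DMSO wells and 100% = nicardipine pump inhibitor wells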
IgMXP3 fluor: compound autofluorescence in ABCG2-expressing IgMXP3 cells, confirmation, artefact control for ABC transporter inhibitor project, cell-based, 488/530 nm, flow cytometry; AID 1480, 2009; compound autofluorescence 488/530 nm; stronger effect = higher value; 270 compounds, 30% hits; shares compounds with ABCG2 block; fluorescence at 6.6 µM;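 active = fluorescence in ABCG2-expressing cells above the plate's control-well mean plus 3 SD, cut at about 15 in these data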;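 note: median cell fluorescence with compound minus that of DMSO-treated control cells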
CCRF-Adr fluor: compound autofluorescence in ABCB1-expressing CCRF-Adr cells, confirmation, artefact control for ABC transporter inhibitor project, cell-based, 488/530 nm, flow cytometry. shares compounds with ABCG2 block. compound autofluorescence 488/530 nm; stronger effect = higher value. 270 compounds, 30% hits. AID 1483, 2009. fluorescence at 6.6 µM;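 active = fluorescence beyond the plate control mean plus 3 SD, with a fluorescence-to-maximum score over 2, cut at about 25 in these data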
Numbers without * were called inactive; i = inactive; . = no result shown; + = active, no number.

SMILES	FLuc inhib CS	ABCB6 inh MLPCN	FLuc act counter	ABCG2 block	ABCB1 inh	Diaph act CS	ABCB1 confirm	ABCG2 single pt	IgMXP3 fluor	CCRF-Adr fluor
CC(NC(=O)c1c(F)cccc1Cl)c1ccc(-n2ccnc2)cc1 (centres undefined)	.	97	.	.	.	.	.	.	.	.
COc1cccc(N2CCN(CC(=O)NC(=O)NC3CCCCC3)CC2)c1	.	97	.	.	.	.	.	.	.	.
Cc1cc([N+](=O)[O-])ccc1NC(=O)Nc1ccccc1F	-3	102	1	106*	2	1	1	40	-0.99	4
Cc1nn(C)c(Oc2cccc(Cl)c2)c1C=O	-3	74*	1	3	1	0.9	.	.	.	.
Cc1cccc(NS(=O)(=O)c2ccc(C)c(C(=O)NCC(c3cccs3)N(C)C)c2)c1 (centres undefined)	.	100	.	.	.	.	.	.	.	.
O=C(/C=C/c1ccc(Cl)cc1Cl)c1nc2ccccc2[nH]1	66*	95	0.3	2	0	1	.	.	.	.
COc1cc([N+](=O)[O-])ccc1N/C=C/C(=O)c1cccs1	93*	97	0.1	7	1	0.9	.	.	.	.
Cc1cc(C(=O)Cn2cc(C(F)(F)F)ccc2=O)c(C)n1-c1ccccc1	1	100	1	11	1	0.9	.	.	.	.
N=c1oc2c3c4c(cc2cc1C(=O)Nc1ccccc1)CCCN4CCC3	4	i	1	+	131*	1	-14	-78	625*	666*
O=[N+]([O-])c1cc(Cl)ccc1NCCNS(=O)(=O)c1ccccc1	5	92	1	119*	3	0.8	7	18	2.3	32*
CCN(CC)CCN(C(=O)C1=COCCO1)c1nc2c(OC)ccc(OC)c2s1	.	101	.	.	.	.	.	.	.	.
COc1cccc(-n2cc(CNC(=O)C3CCC(=O)N(C4CC4)C3)cn2)c1 (centres undefined)	.	98	.	.	.	.	.	.	.	.
Cc1ccc2c(c1)sc(=NC(=O)C1CC1)n2C	.	92	.	.	.	.	.	.	.	.
CCN(CC)c1ccc(/C=c2/sc3nnc(-c4ccccc4C)n3c2=O)cc1	-6	i	1.1	64	77*	1	25	13	139*	249*
CCOc1ccc(S(=O)(=O)N2CCCCC2)cc1NC(=O)Cc1cccc(C(F)(F)F)c1	.	100	.	.	.	.	.	.	.	.
O=C(c1ccc(Cn2cc(Br)cn2)o1)N1N=C(C(F)F)CC1(O)C(F)F (centres undefined)	-4	99	1	1	0	0.9	.	.	.	.
Cc1nc2cc(-c3cccc(F)c3)nn2c(N2CCN(C(=O)c3ccco3)CC2)c1C	4	100	1	91*	63*	0.7	52*	50*	-2.3	-4.8
CCN(C(=O)c1c([N+](=O)[O-])cnn1C)c1ccccc1	.	95	.	.	.	.	.	.	.	.
C/C(=N\NC(=O)c1c(Br)c(C)nn1C)c1cccc(NC(=O)c2ccccc2F)c1	5	100	1	10	2	1.2	.	.	.	.
Cc1cc(NC(=O)c2cc([N+](=O)[O-])cc([N+](=O)[O-])c2)n(-c2ccccc2)n1	-2	101	1	84*	0	0.8	2	32	2.2	-2.2
COC(=O)[C@@H]1CC[C@H](C)[C@@H](c2ccc(C)cc2)N1C(=O)c1ccc(/C=N/O[C@@H](C)c2cn([C@H](CO)Cc3ccccc3)nn2)cc1	-6	.	1.1	44	42*	0.7	34	5	2.9	16
CC1(C)CNC(=O)c2sc(NC(=O)c3ccccc3)nc2C1	20	96	0.8	0	0	0.8	.	.	.	.
O=C(O)Cn1ncc2ccccc2c1=O	-3	95	1	2	0	0.9	.	.	.	.
COc1ccc(N2CCN(C(=O)C3CCC(Cn4c(=S)[nH]c5ccccc5c4=O)CC3)CC2)cc1 (centres undefined)	-4	97	1	34	41*	0.8	34	23	2.1	9.5
O=[N+]([O-])c1ccc(Nc2nc(Cl)nc(NCCO)n2)cc1	-4	104	1	66	2	1	2	55*	-2.2	-5
SMILES	FLuc inhib CS	ABCB6 inh MLPCN	FLuc act counter	ABCG2 block	ABCB1 inh	Diaph act CS	ABCB1 confirm	ABCG2 single pt	IgMXP3 fluor	CCRF-Adr fluor
CC(NC(=O)COC(=O)Cc1ccsc1)C1CC2CCC1C2 (centres undefined)	-7	100	1.1	132*	35	1	7	4	-2.1	-4.7
O=C1c2ccccc2C(=O)N1/N=C/c1ccc(O)c(O)c1	74*	101	0.3	3	0	0.5	.	.	.	.
CSc1nc(-c2ccccc2)nc(C(C)C)n1	.	100	.	.	.	.	.	.	.	.
Cc1cc(C)c2nc(-n3nc(C)cc3N)cc(C)c2c1	15	97	0.9	5	0	0.9	.	.	.	.
CCOc1cc(C(=S)N2CCOCC2)cc(Br)c1OS(=O)(=O)c1ccccc1	.	101	.	.	.	.	.	.	.	.
COc1ccc(CN2CCn3nc(C(=O)NC(C)C)cc3C2=O)cc1	-6	101	1.1	0	41*	1	-2	4	3.4	0.71
COc1cccc(OC)c1C(=O)NC(=S)NCc1cccnc1	.	98	.	.	.	.	.	.	.	.
